Data reported in ChEMBL document CHEMBL1121573, “2-(Aminomethyl)phenols, a new class of saluretic agents. 1. Effects of nuclear substitution” (J Med Chem, 1980).

How the values were obtained:
[1] = tested on: Canis familiaris; test: Oral diuretic activity was evaluated by measuring Na+ excretion in dog at 16.2 mg/kg after […] ( 0-6 hr); assay type: ADME, organism-based, Canis lupus familiaris, Urine; design: dose 16.2 mg/kg; conditions: in vivo
How it was run: (§1)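 Dogs; spontaneous urine was pooled with bladder urine drained by catheter at the end of 6 h. Urine volume was measured, and aliquots were assayed for Na+, K+ and Cl− by standard methods. Values are geometric means, expressed as mequiv over 0–6 h.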

[2] = tested on: Rattus norvegicus; test: Oral diuretic activity was evaluated by measuring Cl- excretion in Rat at 9 mg/kg […] ( 0-5 hr); assay type: ADME, organism-based, Urine; design: dose 9 mg/kg; conditions: in vivo
How it was run: (§2)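 Female Charles-River rats (150–170 g) were kept overnight on a sugar diet with water ad libitum. Test substance was dissolved in DMF and diluted with water containing Tween 80 to a final 4% DMF vehicle, then given po in 5.0 mL. Rats were housed three per metabolism cage, and 0–5 h urine was assayed for Na⁺, K⁺ and Cl⁻ alongside concurrent placebo groups. Values are mequiv × 100 per cage, geometric means of three cages per dose.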

[3] = tested on: Rattus norvegicus; test: Oral diuretic activity was evaluated by measuring K+ excretion in Rat at 9 mg/kg […] ( 0-5 hr); assay type: ADME, organism-based, Urine; design: dose 9 mg/kg; how it was run: as §2
[4] = tested on: Canis familiaris; test: Oral diuretic activity was evaluated by measuring Na+ excretion in dog at 5.4 mg/kg after ip administration ( 0-6 hr); assay type: ADME, organism-based, Canis lupus familiaris, Urine; design: dose 5.4 mg/kg, route intraperitoneal; conditions: in vivo
How it was run: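 Urine collected over 0–6 h: spontaneous voids were pooled with bladder urine taken by catheterization at 6 h. Urine volume was measured, and aliquots were analysed for Na+, K+ and Cl− by standard methods. Electrolyte excretion is reported as geometric means.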

[5] = Compound administered orally at a dose of 5 mg/kg was evaluated for salidiuretic activity measured as sodium ion excretion in Rat; assay type: organism-based; design: dose 5 mg/kg; conditions: Urine
How it was run: (§3)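 Female Charles-River rats (150–170 g), overnight on sugar diet with water ad libitum. Compound dissolved in DMF, diluted with water containing Tween 80 (final 4% DMF), given po in 5.0 mL; concurrent vehicle placebo. Three rats per metabolism cage; 0–5 h urine analysed for Na+, K+, Cl-. Values: mequiv × 100 per cage, geometric means of three cages per dose; scored 0–6 by Na+.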

[6] = tested on: Rattus norvegicus; test: Oral diuretic activity was evaluated by measuring Na+ excretion in Rat at 81 mg/kg […] ( 0-5 hr); assay type: ADME, organism-based, Urine; design: dose 81 mg/kg
How it was run: (§4)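 Female Charles-River rats (150–170 g) were kept overnight on a sugar diet with water ad libitum. Compound was dissolved in DMF, then diluted with water containing Tween 80 (3 drops/100 mL) to a final 4% DMF, and given po in 5.0 mL. Rats were housed three per metabolism cage. Urine from 0–5 h was analysed for Na+, K+ and Cl−, with concurrent placebo controls. Values are mequiv × 100 per cage, geometric mean of three cages per dose.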

[7] = tested on: Rattus norvegicus; test: Oral diuretic activity was evaluated by measuring Cl- excretion in Rat at 3 mg/kg after […] ( 0-5 hr); assay type: ADME, organism-based, Urine; design: dose 3 mg/kg, route intraperitoneal; conditions: in vivo
[8] = tested on: Rattus norvegicus; test: Oral diuretic activity was evaluated by measuring Na+ excretion in Rat at 27 mg/kg […] ( 0-5 hr); assay type: ADME, organism-based, Urine; design: dose 27 mg/kg; how it was run: as §4
[9] = tested on: Canis familiaris; test: Oral diuretic activity was evaluated by measuring Na+ excretion in dog at 0.6 mg/kg after ip administration ( 0-6 hr); assay type: ADME, organism-based, Canis lupus familiaris, Urine; design: dose 0.6 mg/kg, route intraperitoneal; conditions: in vivo
How it was run: (§5)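 Spontaneous urine was pooled with bladder urine collected by catheterization at 6 h. Volume was measured and Na+, K+ and Cl− were determined by standard methods. Values are geometric means.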

[10] = tested on: Canis familiaris; test: Oral diuretic activity was evaluated by measuring K+ excretion in dog at 0.6 mg/kg after […] ( 0-6 hr); assay type: ADME, organism-based, Canis lupus familiaris, Urine; design: dose 0.6 mg/kg, route intraperitoneal; conditions: in vivo
[11] = tested on: Rattus norvegicus; test: Oral diuretic activity was evaluated by measuring Cl- excretion in Rat at 27 mg/kg after […] ( 0-5 hr); assay type: ADME, organism-based, Urine; design: dose 27 mg/kg, route intraperitoneal; conditions: in vivo
[12] = tested on: Canis familiaris; test: Oral diuretic activity was evaluated by measuring K+ excretion in dog at 16.2 mg/kg after ip administration ( 0-6 hr); assay type: ADME, organism-based, Canis lupus familiaris, Urine; design: dose 16.2 mg/kg, route intraperitoneal; conditions: in vivo; how it was run: as §5
[13] = tested on: Canis familiaris; test: Oral diuretic activity was evaluated by measuring Na+ excretion in dog at 1.8 mg/kg after […] ( 0-6 hr); assay type: ADME, organism-based, Canis lupus familiaris, Urine; design: dose 1.8 mg/kg; conditions: in vivo; how it was run: as §1
[14] = tested on: Rattus norvegicus; test: Oral diuretic activity was evaluated by measuring Na+ excretion in Rat at 3 mg/kg […] ( 0-5 hr); assay type: ADME, organism-based, Urine; design: dose 3 mg/kg; conditions: in vivo, ip; how it was run: as §4
[15] = tested on: Rattus norvegicus; test: Compound administered orally at a dose of 1 mg/kg was evaluated for salidiuretic activity measured as sodium ion excretion in Rat; conditions: in vivo, po
[16] = Evaluated for salidiuretic activity measured as sodium ion excretion in Rat, administered orally at a dose of 16.5 mg/kg; assay type: organism-based; design: dose 16.5 mg/kg; conditions: Urine; how it was run: as §3
[17] = tested on: Canis familiaris; test: Oral diuretic activity was evaluated by measuring Cl- excretion in dog at 5.4 mg/kg after […] ( 0-6 hr); assay type: ADME, organism-based, Canis lupus familiaris, Urine; design: dose 5.4 mg/kg, route intraperitoneal; conditions: in vivo
[18] = tested on: Canis familiaris; test: Oral diuretic activity was evaluated by measuring Cl- excretion in dog at 0.6 mg/kg after […] ( 0-6 hr); assay type: ADME, organism-based, Canis lupus familiaris, Urine; design: dose 0.6 mg/kg, route intraperitoneal; conditions: in vivo
[19] = tested on: Canis familiaris; test: Oral diuretic activity was evaluated by measuring K+ excretion in dog at 1.8 mg/kg after ip administration ( 0-6 hr); assay type: ADME, organism-based, Canis lupus familiaris, Urine; design: dose 1.8 mg/kg, route intraperitoneal; conditions: in vivo; how it was run: as §5
[20] = tested on: Rattus norvegicus; test: Evaluated for salidiuretic activity measured as sodium ion excretion in Rat, administered orally at a dose of 50 mg/kg; assay type: functional, Urine; design: unit not given beside the values; conditions: route oral; how it was run: as §3
[21] = tested on: Rattus norvegicus; test: Oral diuretic activity was evaluated by measuring K+ excretion in Rat at 81 mg/kg […] ( 0-5 hr); assay type: ADME, organism-based, Urine; design: dose 81 mg/kg; how it was run: as §2
[22] = tested on: Rattus norvegicus; test: Maximum fall in mean arterial blood pressure was measured in SH rats when compound was administered at 20 mg/kg perorally; assay type: functional; conditions: route oral
[23] = tested on: Canis familiaris; test: Oral diuretic activity was evaluated by measuring K+ excretion in dog at 5.4 mg/kg after ip administration ( 0-6 hr); assay type: ADME, organism-based, Canis lupus familiaris, Urine; design: dose 5.4 mg/kg, route intraperitoneal; conditions: in vivo; how it was run: as §5
[24] = tested on: Rattus norvegicus; test: Oral diuretic activity was evaluated by measuring Na+ excretion in Rat at 9 mg/kg […] ( 0-5 hr); assay type: ADME, organism-based, Urine; design: dose 9 mg/kg; conditions: in vivo, ip; how it was run: as §4
[25] = tested on: Rattus norvegicus; test: Oral diuretic activity was evaluated by measuring K+ excretion in Rat at 3 mg/kg after […] ( 0-5 hr); assay type: ADME, organism-based, Urine; design: dose 3 mg/kg; how it was run: as §2
[26] = tested on: Canis familiaris; test: Oral diuretic activity was evaluated by measuring Cl- excretion in dog at 16.2 mg/kg after […] ( 0-6 hr); assay type: ADME, organism-based, Canis lupus familiaris, Urine; design: dose 16.2 mg/kg, route intraperitoneal; conditions: in vivo
[27] = tested on: Canis familiaris; test: Oral diuretic activity was evaluated by measuring Cl- excretion in dog at 1.8 mg/kg after […] ( 0-6 hr); assay type: ADME, organism-based, Canis lupus familiaris, Urine; design: dose 1.8 mg/kg, route intraperitoneal; conditions: in vivo
[28] = tested on: Rattus norvegicus; test: Oral diuretic activity was evaluated by measuring Cl- excretion in Rat at 81 mg/kg after po administration ( 0-5 hr); conditions: in vivo
[29] = tested on: Rattus norvegicus; test: Oral diuretic activity was evaluated by measuring K+ excretion in Rat at 27 mg/kg after po administration ( 0-5 hr); conditions: in vivo

SMILES: CCc1c(Cl)c(C)c(CN)c(O)c1Cl.Cl
- Diuretic activity [1]: 33.33
- Diuretic activity [2]: 2.84
- Diuretic activity [3]: 0.56
- Diuretic activity [4]: 33.15
- Diuretic activity [5]: 2.6
- Diuretic activity [6]: 2.29
- Diuretic activity [7]: 1.62
- Diuretic activity [8]: 2.17
- Diuretic activity [9]: 8.12
- Diuretic activity [10]: 2.01
- Diuretic activity [11]: 3.14
- Diuretic activity [12]: 6.25
- Diuretic activity [13]: 19.43
- Diuretic activity [14]: 1.14
- Diuretic activity [15]: 0.7
- Diuretic activity [16]: 3.3
- Diuretic activity [17]: 37.15
- Diuretic activity [18]: 9.91
- Diuretic activity [19]: 3.62
- Diuretic activity [20]: 3.6
- Diuretic activity [21]: 0.44
- MAP [22]: 10 mmHg
- Diuretic activity [23]: 5.9
- Diuretic activity [24]: 2.02
- Diuretic activity [25]: 0.44
- Diuretic activity [26]: 38.78
- Diuretic activity [27]: 22.93
- Diuretic activity [28]: 3.2
- Diuretic activity [29]: 0.55
